Screens from PubChem BioAssay.
ABCG2 inh: inhibitors of human ABCG2 transporter, ABCB1 counter-screen. IgMXP3 cells, JC-1 efflux, flow cytometry. inhibition, % at 6.6 µM. AID 1325. Q9UNQ0. 0.1% of 190,000 active;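 active = inhibition above 80%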;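 note: 0% = DMSO and 100% = nicardipine control wells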
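Test system: IgMXP3 cells (ABCG2) mixed with DDAO far-red-labelled CCRF-Adr cells (ABCB1). Reagent: JC-1 transporter substrate. Compound dosing: single test compound dose, 6.6 µM final. Times: 10 min compound exposure, 25 °C. Detection: flow cytometry of retained JC-1 fluorescence. Read-out basis: efflux inhibition in percent versus controls. Controls: nicardipine and DMSO wells.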
Cl transport mod: modulators of human KCC2 chloride dependent transport; B-score of Tl+ flux slope (higher = more flux/activation; lower = inhibition) at 10 µM; 2.2% of 190,000 active; KCC2 cells, thallium flux FluoZin-2 fluorescence;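 active = thallium flux slope and its plate-corrected score both differing from the plate sample mean at a set confidence after two filtering rounds, in either direction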;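 note: slope of fluorescence scaled to starting intensity during 10 to 20 s after thallium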
ROMK mod: modulates human ROMK potassium channel activity; P48048; Tet-inducible ROMK, thallium flux fluorescence; actives lie on both sides; B-score at 10 µM; 2% of 130,000 active;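 active = signal ratio slope over the read window, or its plate-corrected B-score, at least 3 SD from the plate mean, either direction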;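 note: B-score of the F/F0 ratio slope over 7 to 12 s after thallium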
Target sequence (P48048 whole entry, looked up): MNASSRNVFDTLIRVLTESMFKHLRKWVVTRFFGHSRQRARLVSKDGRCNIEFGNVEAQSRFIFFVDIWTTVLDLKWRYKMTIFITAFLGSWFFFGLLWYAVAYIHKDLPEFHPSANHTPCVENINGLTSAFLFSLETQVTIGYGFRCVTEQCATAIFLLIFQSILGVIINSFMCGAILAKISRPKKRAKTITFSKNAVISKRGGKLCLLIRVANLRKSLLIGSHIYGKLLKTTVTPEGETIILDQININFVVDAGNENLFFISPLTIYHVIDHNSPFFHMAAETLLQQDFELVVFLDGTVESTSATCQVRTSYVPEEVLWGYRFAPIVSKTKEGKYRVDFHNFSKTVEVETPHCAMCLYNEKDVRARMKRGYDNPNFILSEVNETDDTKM
ABCB1 block: inhibitors of human ABCB1 transporter, ABCG2 counter-screen. P08183. CCRF-Adr cells, JC-1 efflux, flow cytometry. inhibition, % at 6.6 µM. 0.067% of 190,000 active. AID 1326; in the data active = inhibition above about 40%;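 note: 0% = vehicle and 100% = reference inhibitor; higher value means more JC-1 retained so stronger ABCB1 efflux block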
PMI act: increases human mannose-6-phosphate isomerase activity | activation factor at 20 µM | purified human PMI, coupled resazurin fluorescence, 20 min; active compounds read high; 1 = vehicle control, 0 substrate-free wells | 0.005% of 190,000 active | P34949;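 active = activation factor of 2 or more at 20 µM, relative to plate controls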
PMI act satM6P: PMI (human) activation, high substrate; P34949; 0.34% of 190,000 active; coupled PMI enzyme assay, resazurin fluorescence, 20 min; active compounds read high; 1 = untreated enzyme, 0 = substrate-free blank; activation factor at 20 µM; AID 1216;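 active = activation factor of 2 or more at 20 µM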
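Technique: Diaphorase-driven resazurin-to-resorufin fluorescence, excitation 544, emission 590 nm | Assay system: Human PMI in coupled enzyme assay | Times: Enzyme reaction with compound 20 min at room temperature | Medium: HEPES-buffered pH 7.4 with magnesium and detergent | Reagent: Mannose-6-phosphate 1.0 mM (near-saturating) plus 0.22 mM NADP+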
ROMK hit retest: human ROMK channel modulation, retest confirmation | shares compounds with ROMK mod | AID 1917 | 54% of 3,000 active | ROMK thallium flux, fluorescence ratio; active compounds read low | normalized thallium flux (F/F0 slope) at 10 µM;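 active = Flux at 10 µM at least 3 SD below or above vehicle control mean in one or both replicates; inconclusive = no clear call, values can overlap the other calls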
* hit, by the source's call; ? = inconclusive; / = no result shown. Only some compounds are listed: those with a hit (about 3.3% of all), similar ones and a draw of the others.

SMILES	ABCG2 inh	Cl transport mod	ROMK mod	ABCB1 block	PMI act	PMI act satM6P	ROMK hit retest
Cc1ccc2cc(CN(Cc3ccc(F)cc3)Cc3nnnn3C3CCCC3)c(=O)[nH]c2c1	17	0.00068	-1.4	7	0.9	1	/
O=C(Nc1ccc(OC(F)F)c(Cl)c1)Nc1ccc2c(c1)OCO2	1	0.67	/	0	0.8	0.8	/
CCOC(=O)C1=C(C)S/C(=C\N(C)C)C1=O	-1	-0.046	/	0	1	1	/
Cc1cc(C)nc(SCC(=O)Nc2nc(-c3ccccc3)c(-c3ccccc3)o2)n1	7	-1.4	/	0	0.8	1	/
CC1=CC(C)C2(CO)COC(c3ccccc3O)C1C2C (configuration not stated)	1	-0.044	1.3	0	0.9	1	/
O=c1[nH]cnc(O)c1C(c1cccc([N+](=O)[O-])c1)c1c(O)nc[nH]c1=O	/	0.79	/	/	/	/	/
Cc1ccc(-n2c(C)cc(C3N=C(N)Nc4nc5ccccc5n43)c2C)c(C)c1 (configuration not stated)	2	-0.39	/	0	0.9	0.8	0.047*
N#C/C(=C\c1cccnc1)C(=O)Nc1cccc2ccccc12	13	0.34	-2.4*	1	0.9	0.9	0.046*
COc1cc(/C=C(/C#N)C(=O)Nc2ccccc2)c(Br)cc1OCc1ccc(C(=O)O)cc1	/	-1.3	-5*	/	/	/	0.055*
C[n+]1c2n(c3ccccc31)N=C(c1cc(C(C)(C)C)c(O)c(C(C)(C)C)c1)CS2	2	-3.4	-5.5*	1	1	1	0.039*
CCOC(=O)c1c(-c2ccccc2)csc1NC(=O)C1CCCO1 (configuration not stated)	34	-0.96	-0.042	0	1	1	/
Cc1ccc(C2CCN(C(=S)Nc3cccc(C)c3)C2)cc1 (configuration not stated)	-3	-1.4	-0.72	-2	0.9	0.9	/
CCC(c1nnnn1Cc1cccs1)N1CCN(C2CCCC2)CC1 (configuration not stated)	1	0.24	/	1	1	1.1	/
CCOC(=O)C1(CCc2ccccc2)CCN(C(=O)[C@@H]2C[C@@H](C)NC(=S)N2)CC1	2	/	-1.1	1	0.9	0.9	/
Cc1ccc([C@@H]2C3COCC=C3C(C#N)=C(N)C2(C#N)C#N)o1 (some centres not stated)	1	/	-4.5*	0	0.8	0.5	0.046*
COc1cccc(NS(=O)(=O)c2ccc(NC(C)=O)cc2)c1	3	/	-2.1*	0	0.9	0.9	0.08
COc1cc(/C=C(\C#N)C(=O)N2CCOCC2)ccc1OCc1ccccc1	11	-0.19	0.015	2	1.1	1	/
O=C(Cn1cccn1)c1ccccc1	-1	0.73	0.001	0	1.1	1.1	/
COc1cc(/C=N\NC(=O)C2CC3C=CC2C3)ccc1O (configuration not stated)	12	-0.2	/	0	1	1	/
CCC(C)NC(=O)c1ccccc1NC(=O)CN1C(=O)c2ccccc2S1(=O)=O (configuration not stated)	1	0.13	/	1	1	1.1	/
O=C1Nc2ccccc2/C1=C/C(=O)c1cccs1	4	-0.93	-5.6*	0	0.9	1	0.039*
CCSc1nc2ccccc2c(=O)n1C1CCOC(C)(C)C1 (configuration not stated)	1	-2.3	0.06	0	0.9	1	/
S=c1[nH]nc(-c2ccc(Cl)cc2)n1CCCN1CCOCC1	22	-0.026	-0.013	1	1	1	/
COC(=O)CC1=NN(c2nc3ccccc3s2)C(=O)/C1=C/N(C)C	0	0.37	0.032	-1	1.1	1.1	/
C=CCN1C=C/C(=C\C=C(C#N)C#N)c2ccccc21	-7	-0.045	/	0	0.7	0.6	/
SMILES	ABCG2 inh	Cl transport mod	ROMK mod	ABCB1 block	PMI act	PMI act satM6P	ROMK hit retest
COc1cc(-c2nnc3sc(Cc4ccccc4)nn23)cc(OC)c1OC	18	-3.2	-0.45	1	0.9	0.9	/
CCNc1nc(-c2ccc(OC(F)F)cc2)c(C)s1	1	1.1	-4.5*	0	0.8	1	0.062*
CCNC(=O)c1c(O)c2ccccc2[nH]c1=O	-1	0.081	2.6*	-2	0.9	0.9	0.089
N#CC(C#N)=C1C=CC=CN1/C(=C\c1ccco1)C(=O)c1ccc(Cl)cc1	-3	0.011	-3*	0	0.8	0.8	0.045*
Cc1cc(C)c2[nH]c(=O)c(C(c3nnnn3C(C)(C)C)N(Cc3ccco3)CC3CCCO3)cc2c1 (configuration not stated)	2	0.0016	-3.3*	4	1.2	1.3	0.058*
O=C(NNc1nc(-c2ccccc2)cs1)c1ccc(F)cc1	-4	-3.3	0.94	-1	1.6	1.5	/
CCCc1nnc(NC(=O)CCC(=O)N2CCN(C3c4ccccc4-c4ccccc43)CC2)s1	0	1.3	/	0	0.9	1	/
CCc1nnc(NS(=O)(=O)c2ccc(N/C=C/C(=O)c3ccc(OC)cc3)cc2)s1	-1	-0.39	4.1*	-1	1	1	0.094
CCOC(=O)c1n[nH]c2ccccc12	13	-0.4	2.2*	0	1	1	0.073
N#C/C(=C/c1ccc(F)cc1)C(N)=S	5	0.18	-3.1*	1	1.1	1	0.051*
COCCNC(=O)/C(C#N)=C/c1cccc(/C=C(\C#N)C(=O)NCCOC)c1	7	-0.065	/	0	1.1	1.1	0.037*
Clc1ccc(-c2ccc(/C=N/Nc3cc(N4CCOCC4)nc(N4CCOCC4)n3)o2)cc1	18	0.0051	-4*	2	0.5	0.5	0.058*
COc1ccc(S(=O)(=O)Nc2cccc(NC(C)=O)c2)cc1	8	/	0.0058	0	0.9	0.9	/
CC1=Nc2ccccc2N=C(NC(=O)CN2CCN(c3ccccc3)CC2)C1c1ccccc1 (configuration not stated)	6	-0.084	3.2*	7	0.9	0.9	0.084
O=C(NNC(=S)Nc1ccc(F)c(Cl)c1)c1ccccc1Br	8	0.64	0.25	0	1	1.1	/
CCC(O)(CC)C(=O)N/N=C/c1cc(Br)cc(Br)c1O	/	-0.86	/	/	/	/	/
CCn1cc(C(=O)N2CCN(c3ccc(F)cc3)CC2)c2cc(OC)c(OC)cc2c1=O	1	-0.27	-0.32	1	1	0.7	0.078
Cc1cccc(CCNC(=O)CN(C)S(=O)(=O)c2ccc3c(c2)c(=O)n(C)c(=O)n3C)c1	2	-0.25	/	-1	1	1	/
